PubChem BioAssay AID504504 (Broad Institute, 2011)
Records with an inconclusive call do not appear. Activity calls are given as the source filed them.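 How the source made its calls: active means growth-lowering compounds whose fitted AC50 is at most ten times their top valid dose; inconclusive means flat fit with 30 to 70% inhibition, or unreliable fit; inactive means the rest.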

tested on: C. albicans CaCi-8 + fluconazole, Alamar Blue growth, 48 h; test: antifungal activity against resistant Candida strain – CaCi-8, with fluconazole, powder samples, set 10, dose response (AID 504504); settings: not given
How it was run: (§1)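 Probe or stimulus: fluconazole 8 µg/mL; Assay system: Candida albicans CaCi-8, a fluconazole-resistant clinical strain; Amount: inoculum OD600 0.00015; Medium: defined RPMI 1640 medium with MOPS, glucose, uridine; Schedule: 48 h at 37 °C, then dye 2 h RT; Detection: Alamar Blue fluorescence, excitation 544 nm, emission 590 nm.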

| SMILES | AC50 |
| --- | --- |
| COC(=O)Cn1nc(C2CCCCC2)c2ccccc21 | 3440 nM |
| CC1(O)CN(C(=O)Cn2c3ccccc3c3nc4n(c(=O)c32)CCS4)C1 | > 26000 nM (inactive) |
| c1ccc(-c2nn(Cc3nnco3)c3ccccc23)cc1 | 21800 nM |
| O=C(Cn1c2ccccc2c2nc3n(c(=O)c21)CCS3)N1CCCCC1 | 2170 nM |
| O=C(Cn1c2ccccc2c2nc3n(c(=O)c21)CCS3)N1CCC(F)(F)C1 | 6690 nM |
| O=C(Cn1c2ccccc2c2nc3n(c(=O)c21)CCS3)N1CCCC1 | 1970 nM |
| COC(=O)Cn1nc(-c2cscn2)c2ccccc21 | 18300 nM |
| O=C(Cn1c2ccccc2c2nc3n(c(=O)c21)CCS3)N1CC=CC1 | 2020 nM |
| COC(=O)Cn1nc(-c2cccc(C)c2)c2ccccc21 | 702 nM |
| COC(=O)Cn1c2ccc(F)cc2c2nc3n(c(=O)c21)CCS3 | 2990 nM |
| COC(=O)Cn1nc(-c2cccc(OC)c2)c2ccccc21 | 607 nM |
| COC(=O)Cn1nc(-c2cccc(F)c2)c2ccccc21 | 1840 nM |

tested on: not listed separately; test: as above; settings: C. albicans CaCi-8 + fluconazole, Alamar Blue growth, 48 h; at 26 µM (top of the series)
How it was run: as §1

| SMILES | activity change, negative = growth inhibition |
| --- | --- |
| O=C(Cn1c2ccc(F)cc2c2nc3n(c(=O)c21)CCS3)N1CC=CC1 | 65% (inactive) |
| CC1CCN(CCn2c3ccccc3c3nc4n(c(=O)c32)CCS4)CC1 | -17.5% (inactive) |
| COC(=O)n1nc(-c2ccccc2)c2ccccc21 | 11.4% (inactive) |
| CCc1nn(CC(=O)OC)c2ccccc12 | -7.82% (inactive) |
| O=C(O)Cn1c2ccc(F)cc2c2nc3n(c(=O)c21)CCS3 | -8.94% (inactive) |
| COC(=O)Cn1nc(C2CC2)c2ccccc21 | -23.8% (inactive) |
| O=C(O)Cn1c2ccccc2c2nc3n(c(=O)c21)CCS3 | -4.73% (inactive) |
| COC(=O)Cn1nc(C(C)(C)C)c2ccccc21 | -4.79% (inactive) |
| COC(=O)Cn1nc(-c2cnco2)c2ccccc21 | -17.4% (inactive) |
| O=C(Cn1c2ccc(F)cc2c2nc3n(c(=O)c21)CCS3)N1CCC(F)(F)C1 | 32% (inactive) |
| O=C(Cn1c2ccc(F)cc2c2nc3n(c(=O)c21)CCS3)N1CCC(F)(F)CC1 | 60.6% (inactive) |
| O=C(Cn1c2ccc(F)cc2c2nc3n(c(=O)c21)CCS3)N1CCCC1 | 15.4% (inactive) |
